# High-throughput results as filed in PubChem BioAssay.
# ARFGAP1 inhibitor: rat ARFGAP1 inhibition. Q62848. Arfgap1-stimulated ARF1 GTP hydrolysis, GDP FP detection. inhibition, % at 16.5 µM. 0.26% of 360,000 active;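 active = inhibition above a per-plate limit, mean inhibition of low control wells plus 3 SD, cut at about 25% in these data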;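 also: 0% = DMSO wells with enzyme and 100% = wells lacking Arfgap1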
# Target sequence (Q62848 1-136 limits assumed): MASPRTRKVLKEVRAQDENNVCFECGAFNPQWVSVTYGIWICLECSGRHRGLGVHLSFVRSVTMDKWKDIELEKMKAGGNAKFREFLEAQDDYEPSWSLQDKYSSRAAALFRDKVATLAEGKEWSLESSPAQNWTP
#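 Material – truncated rat Arfgap1 GAP domain · Buffer or medium – HEPES-based buffer, pH 7.5 · Reagent – human ARF1(Δ1-17)-GTP substrate · Dosing – 16.5 µM single point, 1.26% DMSO · Schedule – GTP hydrolysis reaction 2 h at 25 °C · Technique – GDP detection by fluorescence polarization · Benchmarks – No-Arfgap1 wells (100%) versus DMSO full-reaction wells (0%) · Repeats – single replicate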
# C2C12 statin: suppression of simvastatin myotoxicity; C2C12 myotubes + simvastatin, ATP luminescence, 48 h; scaled: DMSO 0, geranylgeraniol control 100; rescue of ATP level, % at 7.49 µM; 0.78% of 330,000 active; AID 602340;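 active = mean ATP rescue above about 67%, or every replicate alone reaching that limit, limit read from the data, passing the limit was not always enough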;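 also: myotubes were challenged with 10 µM simvastatin during compound exposure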
# A3G deaminase: blocks human APOBEC3G single-stranded DNA deamination; Q9HC16; recombinant A3G, ssDNA deamination FAM/TAMRA fluorescence; inhibition, % at 20 µM; 0.28% of 330,000 active;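 active = inhibition of at least 40% at 20 µM, with no more than 30% in the related APOBEC3A deaminase screen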;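 also: plate controls were DMSO wells with A3G for no effect and wells lacking A3G enzyme for full effect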
# A3A deaminase: inhibitors of human APOBEC3A DNA deaminase. 0.41% of 330,000 active. AID 493011. inhibition, % at 20 µM. recombinant A3A, FAM/TAMRA ssDNA deamination fluorescence;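 active = at least 40% inhibition at 20 µM here, with at most 30% in a related deaminase screen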;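 also: plate controls were A3A with DMSO for no effect and wells lacking A3A enzyme for full effect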
# Target sequence (P31941 whole entry, looked up): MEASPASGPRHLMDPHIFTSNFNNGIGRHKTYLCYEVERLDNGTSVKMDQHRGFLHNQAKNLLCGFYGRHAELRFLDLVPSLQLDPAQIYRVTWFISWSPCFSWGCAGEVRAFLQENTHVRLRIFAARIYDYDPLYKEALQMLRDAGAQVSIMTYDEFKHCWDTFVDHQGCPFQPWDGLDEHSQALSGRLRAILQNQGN
# SUMO Mot1 rescue: SUMOylation pathway inhibition by Mot1-301 growth rescue | S. cerevisiae Mot1-301 growth rescue, ATP luminescence, 38.5C; percent above DMSO median, 100 means doubled | growth rescue, % at 18.8 µM | 1% of 320,000 active | AID 2716;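 active = every valid replicate shows activation above 250% relative to neutral control wells; inactive = the rest, any valid replicate at or below 250%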;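 also: OY570 slx delta 5 strain wells were the positive control but not used for scaling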
# ASAP1 inh: inhibitors of human ASAP1 ArfGAP activity; AID 624377; Q9ULH1; inhibition, % at 16.5 µM; ASAP1-stimulated ARF1 GTP hydrolysis, GDP FP detection; 0.19% of 360,000 active; in the data active = inhibition above about 25%;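 also: 0% = vehicle with enzyme and substrate and 100% = no enzyme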
# The depositor's hits bear a star; nt = no result shown. The list is not random: actives were taken first. Their share in the collection is about 2.1%.
SMILES,ARFGAP1 inhibitor,C2C12 statin,A3G deaminase,A3A deaminase,SUMO Mot1 rescue,ASAP1 inh
CCOC(=O)C1CCN(C2CC(=O)N(c3cccc(Cl)c3)C2=O)CC1 (stereo not given),-10,0,-1,-2,87,-1
N#C[C@@H]1[C@H](c2ccc(C3=CCCCC3)cc2)[C@H](CO)N1C(=O)c1ccccn1,nt,8,nt,nt,nt,nt
COc1ccccc1C(=O)N/N=C/c1ccc2c(c1)OCO2,-3,-49,2,-2,301*,-7
COc1ccccc1C(=O)N(CN1CCCC1=O)c1cccc(Cl)c1,7,-3,1,3,15,-1
O=C(Cn1ncc2c3ccccc3n(Cc3cccc(Cl)c3)c2c1=O)NCC1CCCO1 (stereo not given),1,100*,8,1,-20,-5
CCn1c(SCC(=O)N2CCc3ccccc32)nc2c(c1=O)SC(C)C2 (stereo not given),nt,1,0,-2,343*,nt
C[C@H]1CN([C@@H](C)CO)C(=O)Cc2cc(NC(=O)CCC(F)(F)F)ccc2O[C@H]1CN(C)Cc1ccc2c(c1)OCO2,nt,36,nt,nt,nt,nt
CC1(C)CCC(=O)N2CC[C@H]3c4cc5ccccc5nc4C[C@@H]1[C@H]32,9,99*,nt,nt,nt,6
COc1ccc(S(=O)(=O)Nc2ccc3c(c2)C(=O)N([C@H](C)CO)C[C@H](C)[C@H](CN(C)S(=O)(=O)c2ccc(F)cc2)OCCCC[C@H](C)O3)cc1,nt,107*,nt,nt,nt,nt
C[C@@H]1CN([C@H](C)CO)C(=O)c2cc(C3=CCCCC3)cnc2O[C@@H]1CN(C)C(=O)c1cccnc1,nt,-1,nt,nt,nt,nt
O=c1c2ccccc2nc(SCc2nnc(-c3ccccc3Br)o2)n1-c1ccccc1,-6,3,-4,-1,35,11
COc1ccc(-n2nnnc2SCC(=O)N2CCCc3ccccc32)cc1OC,2,128*,-2,1,78,0
NC(=O)C(CC(=O)O)NC(=O)[C@@H]1CCCNc2c(I)cc([N+](=O)[O-])cc2C(=O)N[C@@H](CO)C(=O)N[C@@H](Cc2ccc(O)cc2)C(=O)N1 (stereo not given in full),nt,159*,8,9,10,nt
COc1cc(-c2ccccc2)nc2ccccc12,-1,95*,-7,-3,46,-10
Oc1ccc(Cl)cc1C1=NNC(c2cccs2)C1 (stereo not given),-3,149*,-4,0,2,-1
C[C@H](CO)N1C[C@H](C)[C@H](CN(C)CC2CCCCC2)OCCCC[C@H](C)Oc2ccc(NS(=O)(=O)c3cn(C)cn3)cc2C1=O,nt,-6,nt,nt,nt,nt
CSc1cc(-c2ccc(Cl)cc2)c(C(=O)N2CCCC2)s1,0,126*,-7,-5,-12,1
CCNC(=O)C[C@@H]1CC[C@H](NS(=O)(=O)c2ccc(C)cc2)[C@@H](CO)O1,nt,11,nt,nt,nt,nt
COc1ccc(Cc2nc3ccccc3n2CC(=O)N/N=C/c2ccc(O)cc2)cc1OC,-10,nt,-1,1,42,6
CN1C(=O)c2cc(NC(=O)c3ccc(F)cc3)ccc2OC[C@@H]2O[C@@H](CC(=O)NC3CCC3)CC[C@H]21,nt,-7,nt,nt,nt,nt
CS(=O)(=O)N1CCN(C(=O)c2cc(-c3ccccc3)nc3ccccc23)CC1,-2,19,-5,-3,36,8
O=C(NC1CC1)C1CCN(C2CCN(Cc3ccccc3C(F)(F)F)CC2)CC1,2,83*,-2,-3,313*,-7
Cc1noc(C)c1S(=O)(=O)Nc1ccc2c(c1)C(=O)N([C@@H](C)CO)C[C@@H](C)[C@@H](CN(C)C(=O)NC1CCCCC1)OCCCC[C@@H](C)O2,nt,47,nt,nt,nt,nt
C[C@H]1CN([C@@H](C)CO)S(=O)(=O)c2ccc(/C=C/c3ccccc3)cc2O[C@H]1CN(C)C,nt,13,nt,nt,nt,nt
CCOC(=O)Cn1c(=O)c2c(nc3n2CCN3Cc2ccccc2)n(C)c1=O,9,134*,-8,-7,3,-8
